Assay results from different studies.
Target: RAC-gamma serine/threonine-protein kinase (AKT3, Homo sapiens, UniProt Q9Y243)

SMILES	assay	conditions	remaining binding
CN(C)c1nccc(-c2cnn3ncccc23)n1	binding	1 µM	100%
Cc1noc([C@H]2C[C@@H](c3ccc(C(F)(F)F)cc3)CN(C(=O)N3CCS(=O)(=O)C3)C2)n1	cell-free assay, competition with immobilised ligand	1 µM	100%
O=C(NCCCN1CCOCC1)c1ccc(Nc2nccc(-c3cc4ccccc4s3)n2)cc1	binding, competition with immobilised ligand	1 µM	100%
O=C(NCC1CCOCC1)c1n[nH]cc1NC(=O)c1c(F)cccc1F	binding, competition with immobilised ligand	1 µM	90%
Cc1nc(C2CCN(C(=O)c3ccc(OC(F)(F)F)cc3N)CC2)c2ncc(N3CCN(C)CC3)cc2n1	cell-free assay, competition with immobilised ligand	1 µM	95%
C[C@@H](c1ccc(-n2cnc3c(N)ncnc32)cc1)N1CCc2nn(C)c(Cc3ccccc3)c2C1=O	binding, competition with immobilised ligand	0.1 µM	62%
COc1ncc2cc3ccccc3nc2c1C#N	cell-free assay, competition with immobilised ligand	5 µM	100%
CCc1ccccc1C(=O)Nc1n[nH]c2c(C)c(F)c(C3C(C#N)=C(C)N(C)C(C)=C3C#N)cc12	cell-free assay, competition with immobilised ligand	1 µM	100%
CN(CCCC(F)(F)F)c1nccc(-c2cnn3ncccc23)n1	binding	1 µM	83%
CCN1CCN(Cc2ccc(C(=O)Nc3ccc(C)c(Oc4ccc5c(c4)CC(=O)N5)c3)cc2C(F)(F)F)CC1	binding, competition with immobilised ligand	1 µM	89%
CNC(=O)[C@@H]1CC[C@@H](n2c(-c3ccc4cnccc4c3)nc3ccc(C(=O)NCc4cccc(C(N)=O)c4)cc32)C1	binding, competition with immobilised ligand	1 µM	100%
N[C@H]1CCN(c2nccc(-c3cnn4ncccc34)n2)C1	binding	1 µM	100%
O=C(NCCCN1CCOCC1)c1ccc(Nc2ncc(Cl)c(-c3ccc(Cl)s3)n2)cc1	binding, competition with immobilised ligand	1 µM	100%
C[C@@H]1CCN(c2nccc(-c3cnn4ncccc34)n2)C1	binding	1 µM	78%
O=C1NC(c2ccccn2)Sc2ccccc21 (stereo not drawn)	cell-free assay, competition with immobilised ligand	1 µM	100%
CN(C)c1nccc(-c2cnc3ncccn23)n1	binding	1 µM	91%
O=C(O)[C@@H]1[C@@H](Cn2nnc3ccccc3c2=O)CC[C@H]1C(=O)c1ccc(OCCC2CCOCC2)cc1	cell-free assay, competition with immobilised ligand	1 µM	100%
O=C(c1ccc(Nc2nccc(-c3cc4ccccc4s3)n2)cc1)N1CCC(N2CCCC2)CC1	binding, competition with immobilised ligand	1 µM	100%
COc1ccnn2ncc(-c3ccnc(N(C)C)n3)c12	binding	1 µM	98%
COc1cnc(Nc2cccc(S(N)(=O)=O)c2)nc1N1CCN(c2ccccc2)C(=O)C1	binding, competition with immobilised ligand	1 µM	100%
NS(=O)(=O)c1cc(NC(=O)C2(c3ccccc3Cl)CC2)ccc1Oc1cccc(Cl)c1	cell-free assay, competition with immobilised ligand	1 µM	79%
